Assay results from ChEMBL document CHEMBL1127529, “Antipsoriatic anthrones with modulated redox properties. 2. Novel derivatives of chrysarobin and isochrysarobin--antiproliferative activity and 5-lipoxygenase inhibition” (J Med Chem, 1994).

How the values were obtained:
[1] = target: T1, Polyunsaturated fatty acid 5-lipoxygenase (Homo sapiens, UniProt P09917); test: Inhibitory concentration against arachidonic acid 5-lipoxygenation; type: functional
T1 sequence (P09917 whole entry): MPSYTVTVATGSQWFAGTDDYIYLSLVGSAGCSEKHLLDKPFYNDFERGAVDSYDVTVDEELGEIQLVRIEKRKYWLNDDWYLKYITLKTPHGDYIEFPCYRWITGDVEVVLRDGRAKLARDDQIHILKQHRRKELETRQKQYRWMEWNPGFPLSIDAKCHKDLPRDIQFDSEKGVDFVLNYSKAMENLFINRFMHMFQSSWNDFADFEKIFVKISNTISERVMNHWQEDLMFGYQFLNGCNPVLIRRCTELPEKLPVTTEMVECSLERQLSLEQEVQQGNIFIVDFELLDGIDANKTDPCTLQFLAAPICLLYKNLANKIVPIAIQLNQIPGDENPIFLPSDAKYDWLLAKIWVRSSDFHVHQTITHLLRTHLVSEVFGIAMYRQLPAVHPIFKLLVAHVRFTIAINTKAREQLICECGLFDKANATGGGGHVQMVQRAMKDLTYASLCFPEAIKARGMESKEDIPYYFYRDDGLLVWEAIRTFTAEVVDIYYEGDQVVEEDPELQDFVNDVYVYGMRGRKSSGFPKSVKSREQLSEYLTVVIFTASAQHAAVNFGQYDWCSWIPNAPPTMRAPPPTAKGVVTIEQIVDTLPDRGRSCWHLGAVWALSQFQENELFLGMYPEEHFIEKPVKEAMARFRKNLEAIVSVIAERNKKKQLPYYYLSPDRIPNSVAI
How it was run: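 Bovine PMNL (10^7 cells/mL) were stimulated with Ca-ionophore. Compound was preincubated for 15 min at 37 °C.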

HaCaT = test: Antiproliferative activity against HaCaT cells; type: functional, cell-based; conditions: Homo sapiens
How it was run: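 HaCaT human keratinocytes were kept in DMEM with 10% FCS, penicillin and streptomycin at 37 °C under 8% CO2. After 48 h the cells were detached with trypsin/EDTA and counted by phase-contrast microscopy.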

Liposome = test: Inhibition of 2,2'-azobis(2-aminopropane)hydrochloride (AAPH) induced lipid peroxidation in bovine brain phospholipid liposomes; type: functional, subcellular, Bos taurus
[2] = Reducing activity against 2,2-diphenyl-1-picrylhydrazyl (DPPH) with equimolar compound; type: functional
How it was run: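 Test compound and DPPH, each 10⁻⁴ M in acetone/PBS (1-1 v/v), mixed 1 mL + 1 mL. DPPH reduction followed spectrophotometrically at 516 nm. Reciprocal DPPH concentration plotted against time gave straight lines, and second-order rate constants (M⁻¹ s⁻¹) were taken from the slopes. Values are means, N = 3-6. Highly reactive compounds gave approximate values only.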

IC50 [1]: 7 µM | IC50 (Liposome): 79 µM
SMILES: O=C1c2c(O)cccc2Cc2cccc(O)c21 [ANTHRALIN]
IC50 (HaCaT): 200 nM | kDPPH [2]: 24.2 M⁻¹ s⁻¹
